From ChEMBL document CHEMBL1287658, “Reinvestigation of structure-activity relationship of methoxylated chalcones as antimalarials: synthesis and evaluation of 2,4,5-trimethoxy substituted patterns as lead candidates derived from abundantly available natural β-asarone” (Eur J Med Chem, 2010)
pIC50: −log10 of the molar value. The source made the active and inactive calls. The rule behind the calls is not given here.

Columns and labels:
Plasmodium falciparum [1] = assay: Antimalarial activity against chloroquine-sensitive Plasmodium falciparum 3D7 infected in human O+ erythrocytes after 72 hrs by SYBR Green-1 fluorescence based assay; format: functional, organism-based; details: 3D7, 72 h
Method in brief: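 P. falciparum 3D7 kept in O+ human erythrocytes, 4% hematocrit, RPMI 1640 with Albumax, hypoxanthine and gentamicin, 37 °C under 5% O2/5% CO2/90% N2. Sorbitol-synchronized rings were plated at 2% hematocrit, 1% parasitemia with drug 0–10^-4 M (0.4% DMSO final), triplicate wells, 72 h. SYBR Green I read at ex 497/em 520 nm. IC50 by visual matching of 50% growth inhibition.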

Plasmodium falciparum [2] = assay: Inhibition of Plasmodium falciparum-mediated human hemoglobin degradation at 100 uM; format: functional, organism-based
L929 = assay: Cytotoxicity against mouse L929 cells assessed as cell viability after 24 hrs by MTT assay; format: cell-based; details: l929, 24 h
Method in brief: (§1)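 HeLa and L929 cells were grown in RPMI with 10% FBS, seeded at 10⁴ cells/well overnight, then exposed to drug for 24 h at 37 °C, 5% CO2. DMSO at 10% final was the positive control. MTT was added for 4 h, then formazan was dissolved in DMSO and read at 570 nm. TC50 was taken from dose-response curves.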

[3] = Selectivity index, ratio of TC50 for mice (Mus musculus) L929 cells to IC50 for Plasmodium falciparum 3D7; format: toxicity, cell-based
Method in brief: (§2)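 Selectivity index was TC50 (24 h MTT in HeLa or L929) divided by IC50 against 3D7 (72 h SYBR Green I growth assay).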

[4] = Selectivity index, ratio of TC50 for human HeLa cells to IC50 for Plasmodium falciparum 3D7; format: toxicity, cell-based; method in brief: as §2
Plasmodium falciparum [5] = assay: Resistance index, ratio of IC50 for Plasmodium falciparum Dd2 to IC50 for Plasmodium falciparum 3D7; format: functional
Method in brief: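 Ratio of IC50 against Dd2 to IC50 against 3D7. Both IC50s come from the same 72 h SYBR Green I assay: sorbitol-synchronised rings, 2% hematocrit, 1% parasitemia, 0 to 10^-4 M in triplicate, 0.4% final DMSO. Each IC50 taken by visual matching of 50% growth inhibition.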

HeLa = assay: Cytotoxicity against human HeLa cells assessed as cell viability after 24 hrs by MTT assay; format: cell-based; method in brief: as §1
Plasmodium falciparum [6] = assay: Antimalarial activity against chloroquine-resistant Plasmodium falciparum Dd2 infected in human O+ erythrocytes after 72 hrs by SYBR Green-1 fluorescence based assay; format: functional, organism-based; details: Dd2, 72 h
Method in brief: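 Ring-stage culture (5% sorbitol synchronised) plated at 2% hematocrit, 1% parasitemia in RPMI 1640 with 0.5% Albumax, hypoxanthine, gentamicin; 37 °C, 5% O2/5% CO2/90% N2. Compounds from DMSO stock, final 0.4% DMSO, 0 to 10^-4 M, triplicate wells. 72 h, then SYBR Green I fluorescence (ex 497/em 520 nm). IC50 by visual matching of 50% growth inhibition.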

SMILES	pIC50 (Plasmodium falciparum [1])	inhibition (Plasmodium falciparum [2])	further results
O=C(/C=C/c1ccc(Cl)cc1)c1ccc(Cl)cc1 [4',4-DICHLOROCHALCONE]	4.19	inactive	–
COc1cc(OC)c(OC)cc1CCC(=O)c1ccc(Cl)cc1	4.19	inactive	–
COc1cc(OC)c(OC)cc1/C=C/C(=O)c1ccc(Br)cc1	5.74	inactive	Activity (L929): Non-toxic; selectivity ratio [3]: 55.6; selectivity ratio [4]: 31.7; Ratio IC50 (Plasmodium falciparum [5]): 2.8; Activity (HeLa): Non-toxic; pIC50 (Plasmodium falciparum [6]): 5.30
C=CC(C)(C)c1cc(/C=C/C(=O)c2ccc(O)cc2)c(OC)cc1O [LICOAGROCHACONE A]	5.39	inactive	–
C=CCOc1ccc(C(=O)/C=C/c2ccc(Cl)cc2)cc1	4.12	inactive	–
COc1cc(OC)c(OC)cc1/C=C/C(=O)c1ccc(I)cc1	5.70	inactive	Activity (L929): Non-toxic; selectivity ratio [3]: > 50; selectivity ratio [4]: 50; Ratio IC50 (Plasmodium falciparum [5]): 3.7; Activity (HeLa): Non-toxic; pIC50 (Plasmodium falciparum [6]): 5.12
O=C(/C=C/c1ccc(Cl)cc1)c1ccc2c(c1)OCO2	4.01	inactive	–
CCN(CC)CCCC(C)Nc1ccnc2cc(Cl)ccc12 (centres undefined)	–	inactive	–
COc1ccc(/C=C/C(=O)c2ccc(Cl)cc2)c(OC)c1	5.22	inactive	selectivity ratio [3]: 14.6; selectivity ratio [4]: > 16.6; Ratio IC50 (Plasmodium falciparum [5]): 1.1; pIC50 (Plasmodium falciparum [6]): 5.17
O=C(/C=C/c1ccco1)c1ccc([N+](=O)[O-])cc1	< 3.70	inactive	–
COc1cc(OC)c(OC)cc1/C=C/C(=O)c1ccc(C#N)cc1	< 4.00	inactive	–
COc1cc(OC)c(OC)cc1/C=C/C(=O)c1ccc(Cl)c(Cl)c1	< 4.70	inactive	–
COc1ccc(C(=O)/C=C/c2ccc(Cl)c(Cl)c2)cc1	< 3.70	inactive	–
COc1cc(/C=C/C(=O)c2ccc(Cl)cc2)cc(OC)c1OC	5.34	inactive	selectivity ratio [3]: 2.8; selectivity ratio [4]: 3; Ratio IC50 (Plasmodium falciparum [5]): 2.5; pIC50 (Plasmodium falciparum [6]): 4.94
COc1cc(OC)c(OC)cc1CCC(O)c1ccc(Cl)cc1 (centres undefined)	4.30	inactive	–
COc1cc(OC)c(OC)cc1/C=C/C(=O)c1ccc(Cl)cc1	5.40	inactive	selectivity ratio [3]: 8.3; selectivity ratio [4]: 9; Ratio IC50 (Plasmodium falciparum [5]): 1.7; pIC50 (Plasmodium falciparum [6]): 5.16
COc1cc(OC)c(OC)cc1/C=C/C(=O)c1ccc([N+](=O)[O-])cc1	< 3.70	inactive	–
O=C(/C=C/c1ccc(Cl)cc1)c1ccc([N+](=O)[O-])cc1	4.11	inactive	–
COc1ccc(C(=O)/C=C/c2ccc(Cl)cc2)cc1	4.06	inactive	–
O=C(/C=C/c1cccs1)c1ccc([N+](=O)[O-])cc1	3.77	inactive	–

Second part, led by results:

pIC50 (Plasmodium falciparum [1])	SMILES	inhibition (Plasmodium falciparum [2])	further results
4.30	O=C(/C=C/c1ccc(Cl)cc1)c1ccc(Br)cc1	inactive	–
4.74	COc1cc(OC)c(OC)cc1/C=C/C(=O)/C=C/c1ccc(Br)cc1	inactive	–
4.91	COc1cc(OC)c(OC)cc1/C=C/C=C/C(=O)c1ccc(Br)cc1	inactive	–
4.33	COc1cc(OC)c(OC)cc1/C=C/C(=O)c1ccc(-c2ccc(Br)cc2)cc1	inactive	–
5.08	C=CCn1cc(C(CC(=O)c2ccc(Cl)cc2)c2cc(OC)c(OC)cc2OC)c2ccccc21 (centres undefined)	inactive	–
5.07	COc1cc(OC)c(C(CC(=O)c2ccc(Cl)cc2)c2c[nH]c3ccccc23)cc1OC (centres undefined)	inactive	–
4.52	O=C(/C=C/c1ccc(Cl)cc1)c1ccc(O)cc1	inactive	–
4.76	C=CCn1cc(/C(=C\C(=O)c2ccc(Br)cc2)c2cc(OC)c(OC)cc2OC)c2ccccc21	inactive	–
4.54	COc1ccc(/C=C/C(=O)c2ccc(Cl)cc2)cc1	inactive	–
4.31	COc1ccc(/C=C/C(C)=O)c(OC)c1	inactive	–
5.11	COc1cc(OC)c(OC)cc1/C=C/C(=O)c1ccc(OC)c(OC)c1OC	inactive	–
5.10	COc1cc(OC)c(/C=C/C(=O)c2ccc(Cl)cc2)c(OC)c1	inactive	–
4.94	COc1ccc(C(=O)/C=C/c2cc(OC)c(OC)cc2OC)cc1	inactive	–
